The source made the active and inactive calls. No cut-off for these calls is given here.
Experiments:
Escherichia coli = test: Antibacterial activity against Escherichia coli ATCC 25922 assessed as bacterial growth inhibition at 32 ug/ml measured after 18 hrs by resazurine dye based assay; format: functional, organism-based; conditions: dose 32.0 µg/ml
How it was run: (§1)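 Screened through CO-ADD at 32 µg/mL against a panel of five bacteria and two fungi. Run in duplicate (n=2) on different plates. Activity was called when inhibition exceeded 80% with a Z-score above 2.5 in either replicate.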

Cryptococcus neoformans = test: Antifungal activity against Cryptococcus neoformans var. grubii H99 ATCC 208821 assessed as fungal growth inhibition at 32 ug/ml measured after 3 days by resazurine dye based assay; format: functional, organism-based; conditions: dose 32.0 µg/ml, time 3.0 day; how it was run: as §1
Haemonchus contortus [1] = test: Anthelmintic activity against third stage larvae of Haemonchus contortus assessed as inhibition of xL3 larval motility at 20 uM measured after 72 hrs; format: functional, organism-based
How it was run: (§2)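 Exsheathed third-stage larvae (xL3s) of Haemonchus contortus, screened at 20 µM in 96-well plates holding 300 xL3s per well; testing was done at the University of Melbourne.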

Haemonchus contortus [2] = test: Anthelmintic activity against third stage larvae of Haemonchus contortus assessed as inhibition of larval development at 20 uM measured after 7 days by microscopic analysis; format: functional, organism-based; conditions: time 7.0 day; how it was run: as §2
Staphylococcus aureus = test: Antibacterial activity against Staphylococcus aureus MRSA ATCC 43300 assessed as bacterial growth inhibition at 32 ug/ml measured after 18 hrs by resazurine dye based assay relative to control; format: functional; how it was run: as §1
Candida albicans = test: Antifungal activity against Candida albicans ATCC 90028 assessed as fungal growth inhibition at 32 ug/ml measured after 3 days by resazurine dye based assay relative to control; format: functional; conditions: ATCC 90028, 72 h, time 3 day; how it was run: as §1

Q: Which Activity (Escherichia coli) does the source give for CC(=O)OC[C@@H]1O[C@H](Oc2c(OC(C)=O)cc3c4c(ccc(-c5ccccc5)c24)C(=O)OC3)[C@@H](OC(C)=O)[C@H](OC(C)=O)[C@H]1OC(C)=O here?
A: inactive

Q: What about the Activity (Cryptococcus neoformans) of the same compound?
A: inactive

Q: Which Activity (Escherichia coli) does the source give for O=C1OCc2cc(O)c(O[C@@H]3O[C@H](CO)[C@@H](O)[C@H](O)[C@H]3O)c3c(-c4ccccc4)ccc1c23 here?
A: inactive

Q: And the Activity (Cryptococcus neoformans)?
A: inactive

Q: And the Activity (Haemonchus contortus [1])?
A: inactive

Q: What about the Activity (Haemonchus contortus [2]) of the same compound?
A: inactive

Q: How did the Activity (Escherichia coli) turn out when O=C1OC(C(=O)O)c2cc(O)c(O[C@H]3O[C@@H](CO)[C@H](O)[C@@H](O)[C@@H]3O)c3c(-c4ccccc4)ccc1c23 (mixture of isomers) was run?
A: inactive

Q: And the Activity (Cryptococcus neoformans)?
A: inactive

Q: For O=c1c(O[C@@H]2O[C@H](CO)[C@@H](O)[C@H](O)[C@H]2O)c(-c2ccc(O)c(O)c2)oc2cc(O)cc(O)c12, which Activity (Escherichia coli) is on record?
A: inactive

Q: What about the Activity (Cryptococcus neoformans) of the same compound?
A: inactive

Q: With COc1cc2ccc(=O)c3ccc4c5ccccc5oc1c4c23 as the compound, how does the Activity (Escherichia coli) read?
A: inactive

Q: And the Activity (Cryptococcus neoformans)?
A: inactive

Q: And the inhibition at 32 µg/mL (Staphylococcus aureus)?
A: 58.4%

Q: Which results are given for O=c1c(O[C@@H]2O[C@H](CO[C@@H]3O[C@H](CO)[C@@H](O)[C@H](O)[C@H]3O)[C@@H](O)[C@H](O)[C@H]2O)c(-c2ccc(O)c(O)c2)oc2cc(O)cc(O)c12?
A: Activity (Escherichia coli): inactive; Activity (Cryptococcus neoformans): inactive

Q: Which Activity (Escherichia coli) does the source give for O=C1C=Cc2cc(O)c(O[C@@H]3O[C@H](CO)[C@@H](O)[C@H](O)[C@H]3O)c3cc(-c4ccccc4O)cc1c23 here?
A: inactive

Q: And the Activity (Cryptococcus neoformans)?
A: inactive

Q: What about the Activity (Haemonchus contortus [1]) of the same compound?
A: inactive

Q: And the Activity (Haemonchus contortus [2])?
A: inactive

Q: And the inhibition at 32 µg/mL (Candida albicans)?
A: 38.7%

Q: For O=C1C(O)=Cc2cc(O[C@@H]3O[C@H](CO[C@@H]4O[C@H](CO)[C@@H](O)[C@H](O)[C@H]4O)[C@@H](O)[C@H](O)[C@H]3O)cc3c(-c4ccc(O)c(O)c4)ccc1c23, which Activity (Escherichia coli) is on record?
A: inactive

Q: And the Activity (Cryptococcus neoformans)?
A: inactive

Q: And the Activity (Haemonchus contortus [1])?
A: inactive

Q: And the Activity (Haemonchus contortus [2])?
A: inactive

Q: How did the Activity (Escherichia coli) turn out when COC(=O)c1ccc(-c2ccccc2)c2c1C(=O)C=C(OC)C2=O was run?
A: inactive

Q: And the Activity (Cryptococcus neoformans)?
A: inactive

Q: How did the Activity (Escherichia coli) turn out when O=C1OC(O)c2cc(O)c(O[C@@H]3O[C@H](CO)[C@@H](O)[C@H](O)[C@H]3O)c3c(-c4ccccc4)ccc1c23 (mixture of isomers) was run?
A: inactive

Q: And the Activity (Cryptococcus neoformans)?
A: inactive

Q: And the Activity (Haemonchus contortus [1])?
A: inactive

Q: And the Activity (Haemonchus contortus [2])?
A: inactive

Q: Which Activity (Escherichia coli) does the source give for COC1=Cc2cc(OC)c(O[C@@H]3O[C@H](CO)[C@@H](O)[C@H](O)[C@H]3O[C@@H]3O[C@H](COC(=O)/C=C/c4ccc(O)c(O)c4)[C@@H](O)[C@H](O)[C@H]3O)c3c(-c4ccccc4)ccc(c23)C1=O here?
A: inactive

Q: And the Activity (Cryptococcus neoformans)?
A: inactive

Q: And the Activity (Haemonchus contortus [1])?
A: inactive

Q: What about the Activity (Haemonchus contortus [2]) of the same compound?
A: inactive

Q: For O=C1C(O)=Cc2ccc(O[C@@H]3O[C@H](CO)[C@@H](O)[C@H](O)[C@H]3O)c3cc(-c4ccccc4O)cc1c23, which Activity (Escherichia coli) is on record?
A: inactive

Q: And the Activity (Cryptococcus neoformans)?
A: inactive

Q: And the Activity (Haemonchus contortus [1])?
A: inactive

Q: And the Activity (Haemonchus contortus [2])?
A: inactive

Q: Which results are given for O=C1C=Cc2cc(O[C@@H]3O[C@H](CO)[C@@H](O)[C@H](O)[C@H]3O)cc3c(-c4ccc(O)cc4)ccc1c23?
A: Activity (Escherichia coli): inactive; Activity (Cryptococcus neoformans): inactive; Activity (Haemonchus contortus [1]): inactive; Activity (Haemonchus contortus [2]): inactive; inhibition at 32 µg/mL (Candida albicans): 29.6%

Q: COc1cc2ccc(=O)c3cc(O[C@@H]4O[C@H](CO)[C@@H](O)[C@H](O)[C@H]4O)c4c5ccccc5oc1c4c23 was tested. Which Activity (Escherichia coli) did it give?
A: inactive

Q: And the Activity (Cryptococcus neoformans)?
A: inactive

Q: And the inhibition at 32 µg/mL (Staphylococcus aureus)?
A: 8.1%

Source: ChEMBL document CHEMBL4840361, “Phytochemical Profiling and Biological Testing of the Constituents of the Australian Plant Haemodorum brevisepalum” (2021)
